# rCAG binder-1 = binders of r(CAG) RNA repeats, primary screen, biochemical, fluorescence; r(CAG) RNA repeat, TO-PRO-1 dye displacement fluorescence; inhibition, % at 3 µM; 1.3% of 370,000 active; AID 651821, 2012;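 active means inhibition above the plate cutoff, the mean of all test compounds on that plate plus 3 SD, cut at about 35% in these data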;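 further: 0% = DMSO alone and 100% = 100 µM mitoxantrone as full dye displacement; higher means more dye released from RNA so lower well fluorescence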
# NadD inh = inhibitors of S. aureus NadD, primary screen, biochemical, colorimetric, uHTS; Nicotinate-nucleotide adenylyltransferase NadD (Staphylococcus aureus N315); purified NadD enzyme, colorimetric absorbance read-out; inhibition, % at 20 µM; 0.78% of 360,000 active; AID 602399, 2012; in the data active means inhibition above about 26%
# STEP block = STEP phosphatase inhibitors, primary screen, biochemical, fluorescence intensity, uHTS | inhibition, % at 20 µM | recombinant STEP, OMFP fluorogenic substrate | 0.25% of 360,000 active | Tyrosine-protein phosphatase non-receptor type 5 (Homo sapiens), P54829;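 active means inhibition at 20 µM, scaled per plate between control wells, above about 37%, limit read from the data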;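 further: 0% = DMSO with enzyme and substrate and 100% = substrate only without enzyme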
# Target sequence (P54829 whole entry, looked up): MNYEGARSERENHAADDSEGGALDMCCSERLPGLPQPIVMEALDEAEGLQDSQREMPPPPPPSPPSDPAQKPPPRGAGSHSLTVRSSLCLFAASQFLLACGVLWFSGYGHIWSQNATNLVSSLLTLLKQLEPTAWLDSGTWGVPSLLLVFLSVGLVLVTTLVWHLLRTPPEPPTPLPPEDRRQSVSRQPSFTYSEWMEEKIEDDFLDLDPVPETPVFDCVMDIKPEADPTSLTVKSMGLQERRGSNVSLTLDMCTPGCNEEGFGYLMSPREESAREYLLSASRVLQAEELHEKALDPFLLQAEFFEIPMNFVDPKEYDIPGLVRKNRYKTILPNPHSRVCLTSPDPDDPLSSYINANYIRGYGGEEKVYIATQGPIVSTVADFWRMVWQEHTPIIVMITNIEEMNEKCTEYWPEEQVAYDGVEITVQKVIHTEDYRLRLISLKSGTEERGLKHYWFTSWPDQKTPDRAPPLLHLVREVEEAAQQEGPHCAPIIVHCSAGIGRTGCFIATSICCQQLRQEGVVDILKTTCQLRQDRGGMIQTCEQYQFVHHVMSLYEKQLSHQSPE
#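 Also added – OMFP at 25 µM · Test system – STEP tyrosine phosphatase · Technique – FITC-channel fluorescence of OMFP product · Schedule – 20 min at room temperature, dark · Evaluation – control-normalized % inhibition with plate pattern correction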
# LMPTP block = LMPTP phosphatase inhibitors, primary screen, biochemical, fluorescence intensity, uHTS | Low molecular weight phosphotyrosine protein phosphatase (Homo sapiens), P24666 | recombinant LMPTP-A, OMFP fluorogenic substrate | inhibition, % at 20 µM | 0.22% of 360,000 active | AID 651560, 2012;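 active means compounds that cut the enzyme signal by at least half of the control window in the single-dose screen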;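 further: plate controls were DMSO wells with enzyme plus substrate for no effect and substrate without enzyme for full effect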
# Target sequence (P24666 whole entry, looked up): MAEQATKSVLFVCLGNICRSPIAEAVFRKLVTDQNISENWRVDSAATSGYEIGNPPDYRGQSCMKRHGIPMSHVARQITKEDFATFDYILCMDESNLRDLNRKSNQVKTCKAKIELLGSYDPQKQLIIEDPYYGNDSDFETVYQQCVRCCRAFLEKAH
#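 Test system – LMPTP-A phosphatase enzyme · Quantity – 0.625 nM LMPTP-A final · Reagent – OMFP substrate, 400 µM final · Dosing – one test concentration per compound, 20 µM, with 3% DMSO overall · Timing – 50 min enzyme reaction at room temperature, protected from light · Detection – fluorescence intensity · Controls – substrate-only low control, DMSO enzyme-plus-substrate high control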
# Scp1 inh = Scp-1 phosphatase inhibitors, primary screen, biochemical, colorimetric, uHTS | Recombinant Scp1, phosphopeptide, malachite green phosphate absorbance | inhibition, % at 20 µM | 0.88% of 340,000 active | AID 493091, 2011;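 active means inhibition above about 50% at 20 µM, limit read from the data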;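 further: plate controls were DMSO wells with enzyme for no effect and wells lacking enzyme for full effect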
#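 Test system: SCP-1 catalytic domain; Buffer or medium: Acidic Tris acetate buffer with magnesium and detergent; Also added: Phosphorylated 17-residue peptide substrate; Compound: single 20 µM dose, 1% DMSO; Schedule: enzyme reaction 45 min at room temperature, colour 5 min, stabilisation 30 min; Signal: Phosphate-binding colour reagent, absorbance read at 630 nm.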
# rCAG binder conf = small molecules binding CAG repeat RNA – biochemical, fluorescence, confirmation; 70% of 4,300 active; r(CAG) RNA repeat, TO-PRO-1 dye displacement fluorescence; inhibition, % at 3 µM; shares compounds with rCAG binder-1;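 active means inhibition above a per-plate cutoff, the mean inhibition of sample wells plus 3 SD, cut at about 35% in these data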;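 further: loss of TO-PRO-1 fluorescence as compound displaces dye from 1x1 AA loop RNA; 0% = DMSO only wells and 100% = 100 µM mitoxantrone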
# dCAG dye counter = displacement of TO-PRO-1 from CAG DNA duplex, counter-screen for rCAG RNA repeat binder project, biochemical, fluorescence, TO-PRO-1 dye, d(CAG) DNA oligo | shares compounds with rCAG binder-1 | d(CAG) DNA oligo TO-PRO-1 dye displacement | inhibition, % at 3 µM | 94% of 4,300 active;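 active means inhibition above its plate's cutoff, the mean test-well inhibition plus 3 SD, cut at about 4.8% in these data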;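 further: 0% = DNA dye mix with DMSO and 100% = 100 µM mitoxantrone; hits displace the dye from DNA and so lower well fluorescence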
# DNA CAG DR = inhibitors of DNA CAG/GTC TO-PRO-1 complex, dose response, counter-screen for rCAG RNA repeat binder project, biochemical, fluorescence, TO-PRO-1 dye; shares compounds with rCAG binder-1; DNA CAG/GTC duplex TO-PRO-1 dye displacement fluorescence; IC50, µM; 20% of 250 active; AID 686960, 2013; in the data active means IC50 below about 10 µM
# dCAG DNA bind = TO-PRO-1 dye complex inhibitors on d(CAG) DNA, dose response, counter-screen, biochemical, fluorescence, late stage. shares compounds with rCAG binder-1. d(CAG) DNA duplex TO-PRO-1 dye displacement. IC50, µM. 80% of 30 active
# rCAG binder-2 = molecules binding r(CAG) RNA repeats, late stage dose response, late-stage follow-up, biochemical, fluorescence, dose response, powder samples; shares compounds with rCAG binder-1; IC50, µM; 100% of 30 active; r(CAG) RNA TO-PRO-1 dye displacement
# Active calls of the source: *; i = inactive; x = not tested or not shown. Hits are enriched below; roughly 2.6% of the tested compounds scored in any of these assays. Unless noted, how the calls were made is not given here.
SMILES,rCAG binder-1,NadD inh,STEP block,LMPTP block,Scp1 inh,rCAG binder conf,dCAG dye counter,others
CN1C(=O)S/C(=C\c2ccccc2OCc2ccc(C(=O)O)cc2)C1=O,12,2,5,2,18,x,x,
O=C(NNC(=O)C1CCCCC1)c1ccco1,-2,-1,6,-1,-4,x,x,
CCOC(=O)[C@]12CCCC3=C1N(CCC3)C(=O)[C@@H](CC(=O)NCc1ccc(OC)c(OC)c1)C2,-1,x,x,x,x,x,x,
CC(=O)Nc1ccc(S(=O)(=O)Nc2ccc(S(=O)(=O)N3CCCC3)cc2)cc1,3,-3,-4,0,-7,x,x,
CCN(c1ccc(OC)cc1)S(=O)(=O)c1nnc(NC(=O)COc2ccc(F)cc2)s1,56*,14,1,-1,-7,57*,21*,DNA CAG DR=>30;dCAG DNA bind=5.5*;rCAG binder-2=1.8*
S=C(c1cn(CCOc2cccc3ccccc23)c2ccccc12)N1CCCC1,8,6,10,3,3,x,x,
Clc1cccc(Cc2c(-c3ccco3)nc3ccc(Cl)cn23)c1,26,28,5,1,x,x,x,
O=c1cc(-c2ccccc2Cl)oc2c([N+](=O)[O-])c(O)cc(O)c12,51*,0,1,2,-8,35*,12*,
Cc1ccc2nc(-c3ccc(Cl)cc3)c(Cc3ccccc3C(F)(F)F)n2c1,9,8,-1,4,x,x,x,
C[C@@H]1[C@@H](O)C[C@@]2(C[C@H](O)c3ccccc3O2)O[C@H]1c1ccccc1,0,x,x,x,x,x,x,
CCCC(=O)N1CCC[C@]2(CC[C@@H](CCC#N)O2)C1,1,x,x,x,x,x,x,
COCCCN1C(=O)[C@H](CC(=O)NCc2cccs2)[C@]2(C(=O)OC)CCCCC=C12,5,x,x,x,x,x,x,
O=C(O)CCc1ccc(S(=O)(=O)Nc2ccc(OCc3ccccc3)cc2)cc1,23,5,28,0,30,x,x,
CCOc1ccc(NS(=O)(=O)c2ccc(C(=O)NNC(=O)c3ccccc3O)cc2)cc1,35*,-2,0,2,-9,14,4,
COc1cc(C(=O)Nc2ccc(S(=O)(=O)Nc3cnc4ccccc4n3)cc2)cc(OC)c1OC,40*,2,-3,2,-11,33,6.8*,
CC(C)N1C(=O)S/C(=C\c2ccc(-c3ccc(Cl)c(C(=O)O)c3)o2)C1=O,51*,0,9,0,68*,47*,16*,
NC(=O)c1c(NC(=O)COC(=O)c2ccc(O)c(Cl)c2)sc2c1CCCC2,39*,22,-2,-1,-7,43*,15*,
CCCCNC(=O)c1onc(CSc2cccc3ccccc23)c1C(=O)O,62*,3,-3,2,-7,53*,14*,DNA CAG DR=i
COc1cc(/C=C2\SC(=S)N(CC(=O)O)C2=O)ccc1OS(=O)(=O)c1ccc(C)cc1,81*,8,-5,2,4,86*,56*,
Cc1cccc(C)c1NC(=S)N1CCC(N(C)CC2CCCO2)CC1 (centres undefined),-2,4,3,-4,-3,x,x,
CN1C(=O)c2cc(NS(C)(=O)=O)ccc2OC[C@H]2O[C@@H](CC(=O)NCc3ccc(-c4ccccc4)cc3)CC[C@@H]21,8,x,x,x,x,x,x,
O=C1NC(=Nc2ccccc2Cl)S/C1=C\c1cccc([N+](=O)[O-])c1O,89*,17,3,7,-7,70*,33*,DNA CAG DR=i
Cc1ccc(-n2c(SCC(=O)NNC(=S)Nc3ccccc3)nc3ccccc3c2=O)cc1,55*,13,3,1,-5,42*,18*,
CC1=NN(C(N)=S)C(=O)C1N=Nc1c(Br)cc(Br)cc1Br (centres undefined),46*,6,8,0,3,43*,13*,DNA CAG DR=>30
CC1=C([N+](=O)[O-])C(c2ccccc2)C2=C(N1)c1ccccc1C2=O (centres undefined),8,11,5,5,-25,x,x,
SMILES,rCAG binder-1,NadD inh,STEP block,LMPTP block,Scp1 inh,rCAG binder conf,dCAG dye counter,others
Cc1csc(NC(=O)Nc2ccc(Cl)cc2)n1,38*,4,2,-1,-8,7,9.5*,
O=C(/C=C/c1cccs1)Nc1scc(-c2ccccc2)c1C(=O)O,37*,14,-5,0,13,36*,11*,
CCCCN1C[C@@H]2CSCCS(=O)(=O)N2C1=O,0,x,x,x,x,x,x,
CCOc1cccc(/C=C2\NC(=S)N(c3ccccc3)C2=O)c1O,38*,-6,1,2,-14,21,6.2*,
CCCC1=NN2C(=N)/C(=C\c3cc(C)n(Cc4ccccc4)c3C)C(=O)N=C2S1,17,8,-1,0,-30,x,x,
CCOc1ccc(CCN2C(=O)C(=O)N([C@@H](Cc3ccccc3)CN3CCC[C@@H]3CN3C(=O)C(=O)NC[C@@H]3Cc3ccc(O)cc3)C[C@@H]2Cc2ccccc2)cc1,9,8,1,0,x,x,x,
CCCCOc1ccc(C(=O)NC2CCCCN(Cc3ccccc3C)C2=O)cc1 (centres undefined),-1,x,x,x,x,x,x,
COc1ccc(NC(=O)CSc2nc(O)cc(=O)n2C)cc1,33,-5,4,-1,-8,x,x,
Cc1nc(NCCc2ccc(S(N)(=O)=O)cc2)c2c3c(sc2n1)CCC3,6,12,-5,1,0,x,x,
O=C(CSc1nnc(CCCOc2ccc(Cl)cc2Cl)o1)Nc1ccc(C(=O)O)cc1,42*,-4,-1,-1,-8,28,5.0*,
Cc1ccc(-n2c(SC/C=C/c3ccccc3)nnc2-c2cccs2)cc1,5,x,x,x,x,x,x,
Cc1nn(-c2ccccc2)c2sc(-c3nnc(SCC(=O)O)o3)cc12,46*,7,3,1,28,56*,15*,

# Screens deposited in PubChem by several laboratories.
